# High-throughput results from PubChem.
# UHRF1 binding: human UHRF1 methylated DNA binding inhibitors; inhibition, % at 4.4 µM; UHRF1 binding to methylated oligo, TR-FRET; actives 0.75% (n = 370,000); Q96T88; in the data active = inhibition above about 21%;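 also: UHRF1 SRA domain binding a hemimethylated CpG hairpin DNA probe; 0% = median of test compound wells and 100% = reference inhibitor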
# TDP2 inh: TDP2 (human) inhibition, absorbance primary screen | actives 0.34% (n = 370,000) | inhibition, % at 12.8 µM | AID 720702 | recombinant TDP2, T5PNP hydrolysis, p-nitrophenol absorbance 415 nm;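 active = inhibition above the mean of all tested compounds plus 3 SD, set per campaign, cut at about 25% in these data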;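 also: 0% = DMSO with enzyme and 100% = buffer with substrate but no TDP2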
#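 Incubation: 2 h at 37 °C; Test system: recombinant human TDP2; Quantity: enzyme 120 nM; Read-out basis: percent inhibition; Medium: 50 mM Tris-HCl pH 7.5 with Mg2+, KCl, DTT, BSA; Repeats: single replicate; Compound: 12.8 µM single point, 1% DMSO; Signal: epi absorbance; Reagent: 5 mM T5PNP chromogenic substrate; Benchmarks: no-enzyme high, DMSO-plus-enzyme low.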
# MBD2 inh: inhibitors of human MBD2 binding to methylated oligonucleotide; TR-FRET; inhibition, % at 4.4 µM; actives 0.31% (n = 370,000); AID 686964; in the data active = inhibition above about 13%
# Target sequence (Q9UBB5 whole entry, looked up): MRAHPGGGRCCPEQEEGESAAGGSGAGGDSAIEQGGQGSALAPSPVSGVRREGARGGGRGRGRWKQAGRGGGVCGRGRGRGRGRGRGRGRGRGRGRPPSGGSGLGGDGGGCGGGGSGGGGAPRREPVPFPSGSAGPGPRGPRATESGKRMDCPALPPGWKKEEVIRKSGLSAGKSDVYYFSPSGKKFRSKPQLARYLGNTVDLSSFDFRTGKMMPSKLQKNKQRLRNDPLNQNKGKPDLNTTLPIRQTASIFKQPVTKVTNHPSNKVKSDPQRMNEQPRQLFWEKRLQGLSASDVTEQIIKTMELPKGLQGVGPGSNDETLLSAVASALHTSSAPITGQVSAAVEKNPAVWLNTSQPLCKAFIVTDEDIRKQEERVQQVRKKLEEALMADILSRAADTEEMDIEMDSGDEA
# HCV core dimer: blocks dimerization of HCV core protein; TR-FRET GST/Flag-core106 dimerization, 1536-well; inhibition, % at 5 µM; actives 0.33% (n = 300,000); AID 1899;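 active = inhibition above the mean of all tested compounds plus 3 SD, set per screening campaign, cut at about 45% in these data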
#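 Assay system: tagged HCV core106 pair (GST and Flag); medium: KF-containing HEPES buffer, pH 7.45, DTT, CHAPS, BSA; also added: Eu donor and XL665 acceptor anti-tag antibodies; dosing: 5 µM single dose; timing: compound-protein-antibody incubation 4 h at 22.5 °C; signal: TR-FRET 671 and 617 nm emission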
# LEDGF integ inh: blocks HIV-1 LEDGF/p75-dependent DNA integration | TR-FRET IN-LEDGF/p75 DNA integration, Eu/Cy5 | inhibition, % at 3.7 µM | actives 0.64% (n = 370,000) | AID 743269;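 active = inhibition above the screen-wide mean plus 3 SD, cut at about 13% in these data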;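 also: signal is the Cy5 over europium emission ratio at 671 and 618 nm; 0% = plate median of compound wells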
# The depositor's hits bear a star; . = no result given. A selection: hits, their analogues and other compounds. The true share with any hit is near 1.8%.
SMILES,UHRF1 binding,TDP2 inh,MBD2 inh,HCV core dimer,LEDGF integ inh
Cc1cc(C)nc(NCC(O)CNc2ccccc2Cl)n1 (configuration not stated),22.5*,15.4,8.6,-6.5,-1.3
O=C(NC1CCCCN(Cc2ccc(Cl)cc2)C1=O)C1C2CC3CC(C2)CC1C3 (configuration not stated),2.1,12.2,0.5,.,-0.5
Cc1ccc(-c2nc(C(Cl)Cl)c3ccccc3n2)cc1,47.2*,10.0,3.9,0.3,-0.6
CCN(CC)C(=O)CSc1ncnc2c(-c3cccs3)nsc12,7.0,-1.7,10.9,47.2*,6.0
CN(C)c1ccc(Cc2cc3c(O)ccc(O)c3cc(Cc3ccc(N(C)C)cc3)c2=O)cc1,51.3*,10.3,35.3*,.,63.5*
CCOc1ccc(-c2cc(C)n3nc(C(N)=O)cc3n2)cc1,-1.5,7.4,-2.0,49.9*,-0.3
COc1cccc(NC(=O)CN(C)C(=O)c2cc(-c3ccc(C)o3)nc3ccccc23)c1,-2.8,-5.7,-3.6,.,0.9
CCCCn1c(SCC(=O)Nc2ccc(NC(C)=O)cc2)nc2ccccc2c1=O,0.9,3.7,0.5,-11.8,-2.6
CCc1ccc(Nc2ncc3c(n2)CC(C)(C)CC3=O)cc1,41.9*,11.0,-5.3,2.2,2.9
COc1ccc(-c2nsc(C(=O)N(c3ccc(F)cc3)C(C(=O)NC3CCCC3)c3ccc(OC)cc3)c2N)cc1 (configuration not stated),0.5,13.5,0.4,52.6*,3.0
CCOC(=O)c1nc2cc3n(c(C)c-2c1C)C(C)C(C)=C3C (configuration not stated),23.0*,4.4,1.8,-3.3,2.6
CCC(=O)Nc1cccc(C2=NOC3(C2)C[C@@H](C(N)=O)N(C(=O)COc2ccc(Cl)cc2)C3)c1 (some centres not stated),1.1,-1.7,-0.4,6.4,3.5
O=C(Nc1c(-c2ccc(F)cc2)nc2ncccn12)C1CC1,0.6,5.9,2.2,.,2.0
CN(CCNC(=O)CCCOc1cc(=O)n(C)c2ccccc12)Cc1ccccc1,20.9*,-0.4,6.3,-2.0,0.9
COc1cccc(CNC(=O)CCC2CCCN(C(=O)c3ccc(OC)c(F)c3)C2)c1 (configuration not stated),1.5,3.5,-5.4,-1.0,-1.4
C=CCN1C(=O)[C@@H](CC(=O)NCC2CCCCC2)[C@]2(C(=O)OCC)CCCCC/C=C/12,-2.7,0.9,-1.8,.,2.9
COC(=O)C1CN(CCc2ccccc2)CCS(=O)(=O)N1Cc1ccc(C(F)(F)F)cc1 (configuration not stated),-1.1,-2.1,3.2,.,-0.9
COc1cccc(CN(Cc2cccnc2)S(=O)(=O)c2ccc(-n3cnnn3)c(C)c2)c1,20.9*,-14.2,4.4,9.1,3.1
COc1cc2[nH]c(=O)n3nc(-c4ccccc4)nc3c2cc1OC,.,.,.,1.3,.
CN(c1cccc(NC(=O)c2ccc(N(C)S(=O)(=O)c3ccccc3)cc2)c1)S(C)(=O)=O,-0.1,-8.9,-4.8,1.8,0.8
Cc1ccc(S(=O)(=O)N(CC(=O)NN=C2CCN(C)CC2)c2ccc(C(C)C)cc2)cc1,33.7*,2.8,2.0,-2.1,0.2
CC[C@@]1(C(=O)OC)N[C@H](CN(C)C(=O)Nc2ccc(F)cc2)[C@@H]2C(=O)N(C)C(=O)[C@@H]21,21.0*,0.4,10.7,.,-1.7
COc1cccc(NC(=O)c2cc(-c3ccc(C)o3)nc3ccccc23)c1,4.8,13.7,-1.8,48.2*,-0.3
CCOC(=O)N/N=C/c1ccccc1F,-2.7,-3.1,-2.0,-2.8,-0.9
COc1ccc(NC(=O)[C@@]2(CC(=O)O)CC(/C=C/c3ccccc3)=NO2)cc1,5.7,-3.5,1.5,-7.2,-1.0
SMILES,UHRF1 binding,TDP2 inh,MBD2 inh,HCV core dimer,LEDGF integ inh
Cc1ccc(C(=O)NC2CCS(=O)(=O)C2)cc1S(=O)(=O)N1CCCCC1 (configuration not stated),24.9*,-2.0,-2.8,-0.9,0.8
O=[N+]([O-])c1ccc2c(c1)ncn2CCc1ccccc1,26.3*,5.9,0.2,.,-2.4
O=C(N/N=C/c1ccco1)c1cccc(N2Cc3ccccc3C2)c1,-3.5,0.0,6.0,63.2*,6.8
C[C@H]1[C@@H](OC(=O)NCCc2c[nH]c3ccccc23)CC[C@@]23CCCN2C(=O)CCC[C@@H]13,-1.4,-3.7,-1.3,.,-6.3
COCCN1C(=O)N[C@H](c2cccc(C(F)(F)F)c2)C(C(=O)OC)=C1C,.,.,.,-0.1,.
CCS(=O)(=O)c1ccc2oc(SCC(=O)NCCc3ccc(OC)cc3)nc2c1,29.2*,0.2,0.3,0.2,-5.1
CC1=C(C#N)C(=O)NC(=O)/C1=C/c1ccc(-c2ccc(S(N)(=O)=O)cc2)o1,0.6,-2.3,20.5*,1.6,1.4
O=C(COC(=O)C1COc2ccccc2O1)Nc1cccc(Cl)c1 (configuration not stated),-0.5,-9.4,3.7,.,4.0
C[C@@H]1CN(c2ccc(N3CCN(C(=O)OC(C)(C)C)C[C@H]3C)cc2C#N)CCN1Cc1ccccc1,1.6,-17.3,9.2,.,-3.0
Cc1ccc2nc(-c3ccccc3)c(CN3CCN(c4ccccc4F)CC3)n2c1,22.7*,9.8,-1.1,-0.5,-0.1
Cc1ccc(N2C(=O)C3CC(c4ccccc4)=C4C5C=CC(C6C(=O)N(c7ccc(C)cc7C)C(=O)C56)C4C3C2=O)c(C)c1 (configuration not stated),.,.,.,52.3*,.
CCn1nnnc1SCC(=O)Nc1ccc2c(c1)OCO2,1.9,-0.9,-3.2,-2.3,0.6
COc1ccc(C#Cc2ccc3c(c2)O[C@H](CN(C)S(=O)(=O)c2ccccc2F)[C@H](C)CN([C@H](C)CO)S3(=O)=O)cc1,1.0,-1.8,-0.4,.,-2.6
COc1ccc2oc(=O)cc(-c3cc4cccc(OC)c4o3)c2c1,0.1,12.3,-1.5,5.6,0.8
CCc1ccc(NC(=O)c2ccc3c(c2)C(=O)N(Cc2ccco2)C3=O)cc1,2.4,7.3,-1.2,55.7*,5.7
COC(=O)[C@]12C[C@H](CC(=O)NCc3ccc(C)o3)C(=O)N(CCC3=CCCCC3)C1=C[C@H](C(C)C)O[C@@H]2C1CC1,-1.7,-2.8,1.3,.,1.5
O=C(OCCN1CCN(C2CN(Cc3cn(Cc4ccccc4C(F)(F)F)nn3)S(=O)(=O)C2)CC1)c1cc2ccccc2o1 (configuration not stated),7.0,-4.2,3.8,.,-2.0
Oc1ccc(C=Nc2cccc3ccccc23)c(O)c1,-12.0,16.2,-6.6,-3.6,12.2
CCC1CCC(N2CCN(c3ccccc3F)CC2)CC1 (configuration not stated),4.9,7.5,-0.5,5.8,0.8
O=S1(=O)CC(N2CCCCC2)CN1C1CCCCC1 (configuration not stated),1.1,-10.9,-2.5,.,0.6
